Bioassay records: PubChem BioAssay, Sanford-Burnham Center for Chemical Genomics
STEP inh – inhibitors of human striatal-enriched phosphatase STEP | P54829 | recombinant STEP, OMFP fluorogenic substrate, fluorescence | inhibition, % at 20 µM | 360,000 compounds, 0.25% hits | AID 588621;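 active = inhibition at 20 µM, scaled per plate between control wells, above about 37%, limit read from the data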
Target sequence (P54829 whole entry, looked up): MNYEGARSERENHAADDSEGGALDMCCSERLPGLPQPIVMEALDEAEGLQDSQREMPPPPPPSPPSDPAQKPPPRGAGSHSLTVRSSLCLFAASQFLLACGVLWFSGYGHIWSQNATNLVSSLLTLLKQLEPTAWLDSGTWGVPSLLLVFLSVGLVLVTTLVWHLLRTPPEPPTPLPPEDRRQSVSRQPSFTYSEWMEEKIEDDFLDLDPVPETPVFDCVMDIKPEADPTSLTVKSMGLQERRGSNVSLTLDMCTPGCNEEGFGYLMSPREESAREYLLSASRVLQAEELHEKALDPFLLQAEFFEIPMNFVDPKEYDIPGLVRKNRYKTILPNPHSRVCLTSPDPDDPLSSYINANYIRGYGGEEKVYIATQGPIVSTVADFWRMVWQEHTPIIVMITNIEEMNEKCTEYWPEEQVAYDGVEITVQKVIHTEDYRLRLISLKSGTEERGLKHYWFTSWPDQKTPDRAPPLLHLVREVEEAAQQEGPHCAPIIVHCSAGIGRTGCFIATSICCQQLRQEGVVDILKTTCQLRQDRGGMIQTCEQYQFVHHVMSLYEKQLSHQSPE
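Assay system: isolated STEP enzyme / Timing: 20 min at room temperature, dark / Doses: 20 µM, 1% DMSO / Technique: fluorescence intensity, excitation 480 nm, emission 540 nm / Reagent: fluorogenic phosphatase substrate OMFP at 25 µM final / Measure: percent inhibition scaled to no-enzyme and uninhibited-enzyme controls, plate-pattern corrected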
LMPTP inh – blocks human LMPTP phosphatase. recombinant LMPTP-A, OMFP fluorogenic substrate, fluorescence intensity. inhibition, % at 20 µM. P24666. 360,000 compounds, 0.22% hits;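 active = compounds that cut the enzyme signal by at least half of the control window in the single-dose screen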
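Material: LMPTP-A; amount: 0.625 nM enzyme; doses: single 20 µM dose; times: reaction 50 min, room temperature, dark; technique: fluorescence intensity of OMFP turnover product; benchmarks: no-enzyme and uninhibited controls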
DNMT1 inh – inhibitors of human DNMT1 | AID 588458 | inhibition (reported as % activation of signal), % at 10 µM | DNMT1 molecular beacon, Hinp1I cleavage, fluorescence | P26358 | 360,000 compounds, 0.83% hits; in the data active = inhibition above about 50%
SUMO1 PPI mod – SUMO1-SIM interaction modulation; P63165; SUMO1 binding to a labelled peptide, TR-FRET, 1 h; inhibition, % at 20 µM; 360,000 compounds, 0.33% hits; in the data active = inhibition above about 37%
Target sequence (P63165 whole entry, looked up): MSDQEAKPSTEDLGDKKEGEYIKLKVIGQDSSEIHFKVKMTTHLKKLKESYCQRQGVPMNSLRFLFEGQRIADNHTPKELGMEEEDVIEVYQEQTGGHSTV
Scp-1 inhibitor – inhibitors of human Scp-1 phosphatase. AID 493091. Q9GZU7. Recombinant Scp1, phosphopeptide, malachite green phosphate absorbance. 340,000 compounds, 0.88% hits. inhibition, % at 20 µM;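 active = inhibition above about 50% at 20 µM, limit read from the data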
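System: truncated SCP-1 phosphatase (76-261aa); medium: Tris acetate buffer pH 5.5 with MgCl2 and Tween-20; incubation: 45 min room-temperature reaction, 5 min colour, 30 min stabiliser; compound: single 20 µM dose, 1% DMSO; reagent: Phosphorylated 17-residue peptide substrate; read-out: % inhibition at 20 µM; technique: colorimetric free-phosphate detection, absorbance 630 nm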
DNMT1 interf DR – counter-screen for DNMT1 inhibitors: spectral interference, dose response; shares compounds with DNMT1 inh; molecular beacon fluorescence; IC50, µM; 200 tested, under 10 active; AID 602382; call rule not given here
DNMT1 inh conf – DNMT1 inhibition confirmation, single concentration. 2,300 compounds, 8% hits. DNMT1 molecular beacon HinP1I cleavage, fluorescence. shares compounds with DNMT1 inh. inhibition, % at 10 µM;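 active = average inhibition of at least 30% in the single-concentration confirmation test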
Beacon interf – shows spectral interference in the DNMT1 beacon assay. DNMT1 molecular beacon spectral interference counterscreen, fluorescence 485/520. activation (fluorescence interference), % at 10 µM. 2,300 compounds, 1% hits. shares compounds with DNMT1 inh;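 active = activation of at least 30% at 10 µM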;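 also: DNMT1 catalytic domain with a HinP1I cleavage step and a FAM/dabcyl DNA beacon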
Hits are given with their value; i = inactive; nt = no result shown. Only some compounds are listed: those with a hit (about 1.7% of all), similar ones and a draw of the others.

SMILES	STEP inh	LMPTP inh	DNMT1 inh	SUMO1 PPI mod	Scp-1 inhibitor	DNMT1 inh conf	Beacon interf	others
O=C(c1ccc(Cl)cc1)C1CCN(C(=O)c2ccccc2)CC1	i	i	89	i	i	i	i
Cc1cc2nc(CN(C)C(=O)C3CCC(=O)N(C4CCCC4)C3)[nH]c2cc1C (centres undefined)	i	i	73	i	nt	i	i
O=C(Cn1c(=O)oc2ccccc21)Nc1nc(-c2ccc(Br)cc2)cs1	i	i	i	i	i	i	i
Nc1nnc(SCCCC(=O)c2ccc(F)cc2)s1	i	i	i	i	i	nt	nt
Cc1cc2c(NC(=O)Nc3ccc(F)cc3)cccc2nn1	i	i	i	i	i	nt	nt
O=C1C2C3C=CC(C4CC34)C2C(=O)N1/N=C/c1ccc(-c2ccc([N+](=O)[O-])cc2)o1 (centres undefined)	i	i	i	i	i	nt	nt
Cc1nc(SCCC(C)C)c([N+](=O)[O-])[nH]1	i	i	94	i	i	i	i
COc1cc([N+](=O)[O-])ccc1NC(=O)CSc1ccccn1	i	i	i	i	nt	nt	nt
CC(=O)Nc1ccc(S(=O)(=O)NCC(=O)OC(C)c2ccccc2Cl)cc1 (centres undefined)	i	i	i	i	i	nt	nt
CCC(=O)N(C)C[C@@H]1Oc2ncc(Br)cc2C(=O)N([C@@H](C)CO)C[C@H]1C	i	i	i	i	nt	nt	nt
COc1cc(NC(=O)c2ccc(Cl)cc2Cl)ccc1-c1cc2ccccc2oc1=O	i	i	66.2	i	i	i	i
Cc1nccc2oc(=O)c(NC(=O)c3ccc(Cl)cc3)cc12	i	i	i	i	i	nt	nt
CCOc1ccc(NC(=O)C2CCN(S(=O)(=O)CC)CC2)cc1	i	i	60	i	i	i	i
COc1ccc2c(c1)OC[C@H]1[C@H]2N2C(=O)c3cc(Br)ccc3NC(=O)[C@@]2(C)[C@H]1c1ccccc1	i	i	i	i	i	nt	nt
COc1cccc(/C=C(/C#N)c2ccc(F)cc2)c1OCc1cccc(C(=O)O)c1	i	i	i	i	i	nt	nt
O=C(/C=C/c1ccco1)c1ccc(NC(=O)C23CC4CC(CC(C4)C2)C3)cc1	i	i	72.4	i	i	i	i
Cc1ccc(Cl)cc1NC(=O)C1CCCCC1C(=O)O (centres undefined)	i	i	50.1	i	i	i	i
CCOc1ccc2nc(N3C(=O)/C(=C/c4ccc(Cl)cc4)NC3=S)sc2c1	i	i	94	79	55	i	i
CC1(C)C2CCC(CN=C(N)CSS(=O)(=O)O)C1C2 (centres undefined)	i	i	i	i	nt	nt	nt
O=C(NCc1ccc2c(c1)OCO2)c1cc2ncc(Br)cn2n1	i	52	71	i	72	i	i
CN(C)c1ccc(CCc2ccc(N)cc2)cc1	i	i	i	i	i	nt	nt
C#CCOCCOCCOCCNc1nc(N2CCN(C(=O)[C@H](CCC(=O)O)n3cc(C(N)CC(C)C)nn3)CC2)nc(N2CCN(C(=O)[C@H](CCC(=O)O)n3cc(C(N)CC(C)C)nn3)CC2)n1 (some centres undefined)	i	i	i	i	i	nt	nt
COc1cc(S(=O)(=O)N2CCN(c3ccccn3)CC2)ccc1Br	i	i	i	i	i	nt	nt
CCOc1cccc2cc(-c3cn4cc(C)ccc4n3)c(=O)oc12	i	i	70	i	i	i	i
C=CCC[C@@H](Cc1ccc(F)cc1)C(=O)OC[C@@H](Cc1c[nH]c2ccccc12)NC(=O)[C@@H](CC=C)CC(=O)N(CCO)Cc1ccccc1	i	i	60	i	i	i	i
SMILES	STEP inh	LMPTP inh	DNMT1 inh	SUMO1 PPI mod	Scp-1 inhibitor	DNMT1 inh conf	Beacon interf	others
CC(=O)Nc1ccc(-c2csc(NC(=O)Cc3cccc(F)c3)n2)cc1	i	i	i	i	i	nt	nt
CC(/C=C1\SC(=S)N(c2ccc(C(=O)O)cc2)C1=O)=C\c1ccccc1	i	i	110	57	i	i	i
O=C(NC(=S)NC1C2CC3CC(C2)CC1C3)c1ccccc1 (centres undefined)	i	i	i	i	i	nt	nt
O=C(O)CCN=CC1=C(O)CC(c2ccccc2)CC1=O (centres undefined)	i	i	i	i	i	nt	nt
O=C1N(Cc2cccc(Cl)c2)C[C@@H]2C[C@@H](c3cccn3-c3cccnc3)N3CCC[C@@]123	i	i	78.3	i	i	i	i
O=C(C=Cc1cccs1)c1ccc(Cl)s1	i	i	i	i	i	nt	nt
Nc1nnnn1/N=C/c1cc(Cl)cc(Cl)c1OCc1ccc(Cl)cc1Cl	i	i	59	i	i	i	i
COc1ccccc1NS(=O)(=O)c1ccc(OC)c([N+](=O)[O-])c1	i	i	i	i	i	nt	nt
O=C(Oc1ccc2c(c1)OCO2)c1cc2c(s1)CCC2	i	52	100	i	65	i	i
O=C(CSCc1ccc(Cl)cc1)Nc1ccc(-c2nnc(-c3ccccc3)o2)cc1	i	i	72	i	i	i	i
O=C(/C=C/c1ccco1)Nc1ccccc1C(=O)O	i	i	80	i	54	i	i
COc1cc(/C=C2\SC(=O)N(c3ccc(Cl)cc3)C2=O)cc([N+](=O)[O-])c1O	97.0	84.2	86.1	105.5	54.9	i	i
Cc1ccc(C(=O)Nc2ccc(N3CCCC3)cc2)c(C)c1	i	i	54	i	i	i	i
CN(C)S(=O)(=O)c1cccc(C(=O)Nc2cc(S(=O)(=O)N3CCOCC3)ccc2N2CCCC2)c1	i	i	i	i	i	nt	nt
O=C1C=C(Nc2cccnc2)c2ccccc2C1=O	i	i	i	i	i	nt	nt
Cc1cc(C)c(NC(=O)CSc2nc(COc3ccccc3)nc3ccccc23)c(C)c1	i	i	70	i	i	i	i
CCOC(=O)[C@@H]1[C@H]2COc3ccccc3[C@H]2N2C(=O)N(c3cccc(F)c3)C(=O)[C@]12C	i	i	i	i	i	nt	nt
Cc1ccc(-n2nc3ccc(NC(=O)c4ccco4)cc3n2)cc1	i	i	i	i	i	nt	nt
C=CCNC(=S)NN(c1ccccc1)c1ccccc1	i	i	i	i	i	nt	nt
Nc1c(N(CCC2=CCCCC2)C(=O)COc2ccc(F)cc2Cl)c(=O)[nH]c(=O)n1Cc1ccccc1	i	i	53.5	i	i	i	i
COc1ccc(NC(=O)C(c2ccc(Cl)cc2)C(C)C)cn1 (centres undefined)	i	i	i	i	i	nt	nt
